Assay outcomes (PubChem BioAssay)
Compounds with a hit are over-represented: about 1.7% of the library has one in this group of screens.
CAL PDZ FP-1 – inhibitors of human CAL PDZ peptide binding | Q9HD26 | purified CAL PDZ, TMR-peptide fluorescence polarization, 1 h | inhibition, % at 24.9 µM | 300,000 compounds, 0.92% hits | AID 602252;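 active = mean inhibition of at least 30% with at least half of replicates also reaching 30%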;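 note: 0% = DMSO neutral control and 100% = excess unlabeled competitor peptide PRC23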
CAL PDZ FP-2 – inhibitors of human CAL PDZ peptide binding; Q9HD26; purified CAL PDZ, TMR-peptide fluorescence polarization, 1 h; inhibition, % at 20 µM; 330,000 compounds, 0.02% hits; AID 504414;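 active = highest replicate inhibition of at least 40%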;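 note: plate controls were DMSO neutral control wells for no effect and unlabeled competitor peptide control wells for full effect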
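Test system: tagged CAL PDZ domain / Buffer or medium: sodium phosphate/NaCl buffer pH 7.4 with TCEP, IgG, Thesit / Reagent: TMR-labelled reporter peptide T*-PRC34 bound in PDZ groove / Compound dosing: single point, 20 µM / Schedule: 1 h incubation at room temperature before polarization reading / Technique: fluorescence polarization (mP) / Benchmarks: unlabelled peptide, DMSO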
PGC1a acetyl inh – PGC1a acetylation modulation, inhibitor mode; U2OS PGC1a acetylation, AlphaScreen anti-acetyl-lysine; with virally co-expressed GCN5 acetyltransferase; inhibition, % at 15.6 µM; 350,000 compounds, 0.17% hits; AID 651687;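 active = every replicate shows inhibition of at least 40%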;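 note: 0% = neutral control wells and 100% = positive control wells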
CFTR F508del cor – CFTR F508del correction in bronchial cells; 350,000 compounds, 0.36% hits; AID 720511; CFBE cells, YFP halide quenching; stimulated with forskolin plus potentiator P3; % fluorescence drop versus neutral controls; activity (quench increase), % at 7.58 µM;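 active = mean added fluorescence quench of at least 8% versus neutral control, with both replicates also reaching 8%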;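 note: cells transiently co-express mutant CFTR-F508del with the halide-sensitive YFP; corrector assay measuring rescue of mutant channel to the surface after 24 h compound exposure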
ARNT-TACC3 inh – disruptors of human ARNT/TACC3 interaction. Q9Y6A5. AlphaScreen His-ARNT PAS-B/GST-TACC3 binding, luminescence; TACC3 fragment carries E629A point mutation. inhibition, % at 9.99 µM. 390,000 compounds, 0.66% hits. AID 623870;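 active = mean inhibition of replicates at least 50% and at least half of replicates each reaching 50%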;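 note: 0% = complete ARNT plus TACC3 wells and 100% = ARNT alone without TACC3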
miR-122 sensor – blocks miR-122 activity in Huh7 sensor cells; Huh7 miR-122 Renilla luciferase sensor, 48 h; neutral wells = 0, positive control = 100; activation (reporter increase), % at 12.5 µM; 340,000 compounds, 0.3% hits;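 active = mean replicate activation score at least 90 and every replicate individually at or above 90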;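 note: higher luciferase means less miR-122 activity so hits act as miR-122 inhibitors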
An asterisk follows results filed as active; · = not tested or not shown; + = active, no number; ! = a repeat was not active; [ ] = another dose, or the depositor's remark.

SMILES	CAL PDZ FP-1	CAL PDZ FP-2	PGC1a acetyl inh	CFTR F508del cor	ARNT-TACC3 inh	miR-122 sensor
O=[N+]([O-])c1cc(Cl)cc(/C=N/NC(=S)Nc2ccc(S(=O)(=O)N3CCOCC3)cc2)c1O	-3	-1	·	1	70*	-3
O=C(COc1ccc(F)cc1Cl)Nc1nc(-c2ccccn2)cs1	-2	-1	14	1	48*	·
CC(C)CC#Cc1ccc2c(c1)O[C@H](CN(C)Cc1ccc(C(=O)O)cc1)[C@@H](C)CN([C@H](C)CO)S2(=O)=O	·	·	3	-3	1	·
CCc1nnc(NS(=O)(=O)c2ccc(N3C(=O)c4ccccc4C3=O)cc2)s1	84*	-1	·	-2	-7	·
Cc1ccsc1/C=N/n1c(-c2ccccn2)n[nH]c1=S	-1	0	·	2	61*	·
N=c1sccn1CC(=O)Nc1ccccc1Sc1ccccc1	8	0	73*	4	6	-9
COc1ccc2[nH]c(O)c(N=NC(=O)c3ccc(NS(=O)(=O)c4cccs4)cc3)c2c1	46*	-1	-5	2	-2	-2
CC(C)(C)CC(=O)NC(=S)Nc1ccccc1[N+](=O)[O-]	101*	0	·	-1	-5	·
N[C@@H](Cc1cc(I)c(Oc2ccc(O)c(I)c2)c(I)c1)C(=O)O	-3	1	0	5	0	93*!
CCCCCCC(=O)Oc1cccc(N2C(=O)C3CCCCC3C2=O)c1 (stereo unspecified)	79*	0	·	-5	-4	·
O=C(NCc1ccc2c(c1)OCO2)c1nc(Cn2cc(Br)cn2)no1	37*	-1	·	1	-3	·
c1cncc(-c2nc3ccccc3[nH]2)c1	-2	-1	9	·	5	·
CCNC(=O)Nc1ccc2c(c1)C(=O)N(C)[C@@H]1CC[C@@H](CC(=O)Nc3ccccc3)O[C@@H]1CO2	·	·	8	1	4	0[16.7 µM]
COc1ccc(-c2cc(C(=O)NCc3ccco3)c3ccccc3n2)cc1OC	69*	-1	·	·	-8	0
O=C(Oc1coc(CSc2ncccn2)cc1=O)c1ccccc1[N+](=O)[O-]	82*	0	·	0	-3	·
O=C(Nc1ccccc1)c1nc[nH]c1C(=O)Nc1ccccc1F	·	·	13	9.5*	·	0
CCC(C)NC(=S)Nc1ccc(C(=O)OC)cc1 (stereo unspecified)	-4	0	-1	1	·	12
C/C=C/c1ccc([C@H]2[C@@H](CO)N(C(=O)COC)[C@@H]2CNC(=O)CC)cc1	·	·	-2	8.3*	-5	-7[16.7 µM]
CSc1ncccc1C(=O)N1CCN(S(=O)(=O)c2cc(C)ccc2C)CC1	-5	-1	5	1	-1	4
O=C(Nc1ccc(C(F)(F)F)cc1)N1C[C@@H]2N[C@H](C1)C2c1ccc(-c2cccc(F)c2)cc1 (stereo partly specified)	·	·	62*!	-2	·	·
CC(=O)N(C)C[C@@H]1Oc2cc(-c3ccc(C#N)cc3)ccc2S(=O)(=O)N([C@H](C)CO)C[C@@H]1C	·	·	12	-2	+	4[16.7 µM]
CCCC(=O)Nc1ccc2c(c1)OC[C@@H](C)N(C(=O)c1ccncc1)C[C@H](C)[C@@H](OC)CN(C)C2=O	·	·	4	-4	0	16[16.7 µM]
COC(=O)[C@@H](NC(=O)CN=[N+]=[N-])c1ccccc1	·	·	-10	2	·	·
CNC(=O)c1cc2cc(OC)ccc2n1CCN(Cc1ccccc1)Cc1ccccc1	0	3	-38	·	-3	3
CC(Oc1ccccc1)C(=O)Nc1nc(-c2ccccn2)cs1 (stereo unspecified)	-5	-3	·	0	68*	·
COc1ccc(NS(=O)(=O)c2cc(NC(=O)c3cnccn3)ccc2OC)cc1Br	71*	-1	-7	0	1	32
CO[C@@H]1CN(C)C(=O)c2ccc(NS(=O)(=O)c3ccc(C)cc3)cc2OC[C@@H](C)N(Cc2ccccn2)C[C@H]1C	·	·	-9	-1	+	·
CCCC#Cc1cnc2c(c1)C(=O)N([C@@H](C)CO)C[C@H](C)[C@@H](CN(C)S(=O)(=O)c1cccc(OC)c1)O2	·	·	-2	1	-2	35[16.7 µM]
CN(C)N=Nc1ccc(S(N)(=O)=O)cc1	1	0	10	·	-1	-9
